Source: PubChem
Only a selection was taken, and hits are over-represented in it overall.
Insulin prom act: TRM-6 insulin promoter activation | activation, % at 2 µM | AID 1296 | 0.81% of 130,000 active | TRM-6 cells (human fetal islet line), insulin promoter eGFP reporter, imaging; plate-scaled: unstimulated 0, stimulated control 100;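 active = activation at 2 µM above a set limit, confirmed on inspection of the cell images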;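 also: share of cells whose green reporter signal exceeds an intensity cutoff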
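System – TRM-6 insulin promoter–eGFP reporter cells · Probe or stimulus – 0.75 µM tamoxifen as reporter inducer · Dosing – single-point 2 µM compound dose · Incubation – tamoxifen pre-incubation 15 h overnight, then compound exposure 48 h at 37 °C · Measured by – fixed-cell fluorescence microscopy, eGFP plus Hoechst · Evaluation – percent GFP-positive cells normalized to per-plate controls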
* hit, by the source's call; [ ] = another dose, or the depositor's remark.

SMILES	Insulin prom act
O=C(/C=C/c1ccc(F)cc1)c1ccccc1Br	9
COc1ccc(/C=C/C(=O)Nc2cc(F)ccc2C)cc1S(=O)(=O)N1CCOCC1	0
O=C(COC(=O)CNC(=O)c1ccc(Cl)cc1)Nc1ccc(Cl)cc1C(F)(F)F	-3
COc1cccc(-c2noc(-c3ccc(Br)o3)n2)c1	-7
CCOC(=O)C1CCCN(c2cc(=O)n(C3CCCCC3)c(=O)[nH]2)C1 (stereo not drawn)	124*
COCCCNC(=O)C1CC(=O)N(Cc2ccc(OC)cc2)C1 (stereo not drawn)	3
C/C=C/C=N/NC(=O)CN(c1ccc(Br)cc1)S(=O)(=O)c1ccccc1	-3
CCCn1nnc(NC(=O)c2ccc(Br)cc2)n1	-79
CCOC(=O)C(C)Sc1ncnc2c1nnn2-c1ccc(F)cc1 (stereo not drawn)	-9
CN(C)S(=O)(=O)c1ccc(Cl)c(NC(=O)CSc2nc3ccccc3c(=O)n2CCCN2CCOCC2)c1	-9
Cc1cc(NC(=O)c2cnn3c(C(F)F)cc(C4CC4)nc23)no1	107
Cc1ccc(/C=N/OC(=O)c2nn(C)cc2Cl)cc1	0
COc1cccc(-c2ccc(SCc3ccccn3)nn2)c1	0
CCOC(=O)/C(C#N)=C1/C=CN(Cc2ccccc2)C=N1	-6
CN1CCN(S(=O)(=O)c2ccc(Oc3ccc(F)c(Cl)c3)nc2)CC1	-5
Cc1ccc2cc(CN(Cc3ccco3)C(=S)NCC3CCCO3)c(=O)[nH]c2c1C (stereo not drawn)	-8
CCCCNC(C(=O)Nc1ccc([N+](=O)[O-])cc1Br)c1ccccc1 (stereo not drawn)	-100
Cc1nnc(SCC(=O)NC2CCCCC2)s1	0
C=CCNC(=O)CC1C(=O)NCCN1Cc1c(F)cccc1Cl (stereo not drawn)	4
CCN(CC(=O)NC(=O)NC1CCCCC1)Cc1nc2ccccc2c(=O)[nH]1	3
CCOc1ccc(C(=O)OCCN(CC)CC)cc1	-80
COC(=O)c1sccc1NC(=O)c1ccco1	169
COc1cc(CNCc2cccs2)ccc1OCC(N)=O	2
O=C(Nc1ccncc1)c1cccs1	-10
O=[N+]([O-])c1ccc(N/N=C2\CC3CC=CC23)cc1 (stereo not drawn)	0
SMILES	Insulin prom act
O=C(c1cc2sccc2n1Cc1ccccc1)N1CCc2ccccc21	0
CN(C)CCCn1c(NCc2ccc3c(c2)OCO3)nc2ccccc21	-7
CC1C2=C(CC(C)(C)CC2=O)NC2=C1C(=O)CC(C)(C)C2	-5
Cc1cc(C)n(CC(O)Cn2c3ccccc3c3ccccc32)n1 (stereo not drawn)	314
CCN(CC)CCOc1ccc(/C(=C(/Cl)c2ccccc2)c2ccccc2)cc1	280*
COc1ccc(NC(=O)C(Sc2nnc3ccccn23)c2ccccc2)cc1Cl (stereo not drawn)	-2
O=C(CSc1ncn[nH]1)NC1CCCc2ccccc21 (stereo not drawn)	0
COn1c(SCc2ccc(Cl)cc2)nc2ccccc2c1=O	77*
O=c1c(/C=C(\O)c2ccc(F)cc2)nc2ccccc2n1-c1ccccc1	128*
COC(=O)c1ccccc1N1C(=O)C2C(C1=O)C1C=CC2C12CC2 (stereo not drawn)	164*
O=C(COC(=O)[C@@H]1CC(O)CN1S(=O)(=O)c1ccc2c(c1)OCCO2)Nc1ccccc1F (stereo partly drawn)	8
O=C(Nc1cc(C(F)(F)F)cc(C(F)(F)F)c1)c1ccc(Cn2cc(C(F)(F)F)ccc2=O)cc1	-4
S=C(NCc1ccco1)N1CCN(Cc2ccc(Cl)cc2Cl)CC1	-4
COc1cccc(OC)c1C(=O)OCC(=O)NCC(C)C	0
FC(F)(F)c1cccc(N2CCN(CC3CC4C=CC3C4)CC2)c1 (stereo not drawn)	-8
CCN(CC)CCOc1cccc(C(C)C)c1	9
N=c1oc2c3c4c(cc2cc1C(=O)Nc1ccccc1)CCCN4CCC3	900*
O=C(NN=C1C2CC3CC(C2)CC1C3)c1cccc(S(=O)(=O)N2CCOCC2)c1	-4
CCOc1ccc(OCCN2CCCCC2)cc1	-62
O=C(COc1ccc(F)cc1)Nc1ccc(-n2cnnn2)cc1	-3
CCNC(=O)CC1C(=O)N(c2ccccc2)C(=O)N1CCc1ccc(OC)c(OC)c1 (stereo not drawn)	286
CCn1c(CNC(=O)c2cccs2)nnc1SCC(=O)Nc1ccc(Cl)cc1	650*
CCCN1C=CC(=C/C=C(\C#N)C(=O)OCC)C=C1	141*
CC(C)(C)NC(=O)c1ccc(NC(=O)C2COc3ccccc3O2)cc1 (stereo not drawn)	9
O=C(CCS(=O)(=O)Cc1ccccc1)Nc1nc2c(s1)CCCC2	10
SMILES	Insulin prom act
COc1ccc2[nH]c(=O)c(CN(C(=O)c3ccccn3)c3ccccc3)cc2c1	200*
COc1ccc(/C=C/c2ccc(=O)n(Cc3ccccc3)n2)cc1	8
Cc1ccc(S(=O)(=O)Nc2ccccc2C(N)=O)cc1	403*
CCSc1nnc(-c2ccc(S(=O)(=O)N3CCCC3)cc2)n1C	0
COc1ccc(S(=O)(=O)Nc2ccccc2OC)cc1NC(=O)CC1CC2CCC1C2 (stereo not drawn)	-2
Cc1cc(NS(=O)(=O)c2ccc(NC(=O)CCCOc3ccc(Cl)cc3)cc2)no1	127*
COc1ccc(CN(Cc2cccnc2)C(=S)NCCc2ccccc2)cc1OC	-9
Cc1ccc(-n2nc(C)c(Sc3ccccc3[N+](=O)[O-])c2N)cc1	-6
Cc1ccsc1C(=O)Nc1cccc(S(=O)(=O)N(C)C)c1	431*
COc1cc(S(=O)(=O)Nc2cccc(C)c2)ccc1NC(=O)c1ccncc1	-7
O=C(NCc1ccco1)/C(=C/c1cccnc1)NC(=O)c1ccco1	4
C/C(=N/NS(=O)(=O)c1ccc(Cl)cc1)c1cccc(NC(=O)c2ccc(Cl)cc2Cl)c1	0
O=C(CN(Cc1cccs1)C(=O)CNS(=O)(=O)c1ccc(F)cc1)NCc1ccco1	171*
CC(=O)Nc1cc(N=Cc2ccc(O)cc2O)c(Cl)cc1Cl	5
Cc1ccc(Nc2nc(NCC3CCCO3)nc(N)c2[N+](=O)[O-])cc1C (stereo not drawn)	5
Cc1nn(-c2cc(N3CCCC3)ccc2[N+](=O)[O-])c(=O)c2ccccc12	134*
C=CCn1c(-c2ccc(Cl)cc2)cnc1SC(C)C(=O)NC(N)=O (stereo not drawn)	357*
COc1ccc(/C=N/NC(=O)CC2N=C(Cc3ccccc3)NNC2=O)cc1OC (stereo not drawn)	7
COc1ccc(NC(=O)C(=O)N/N=C/c2cc(C)n(-c3cccc(Cl)c3Cl)c2C)c(OC)c1	0
CC(=O)c1ccc(NS(=O)(=O)c2ccc(N)cc2)cc1	-6
O=C(CCCOc1ccc(Cl)cc1)Nc1cccc(C(=O)O)c1	6
Cc1ccc(NS(=O)(=O)c2ccc(OCC(=O)Nc3cccc([N+](=O)[O-])c3)c(C)c2)cc1	-4
O=C(c1ccc(Oc2ccccc2)cc1)c1nc2c(n1O)CCCC2	0
CN1CCN(C(=O)c2ccc(N3CCCC3=O)cc2)CC1	0
CCNc1nc(NCC)n2c(SCC(=O)Nc3ccc(C(F)(F)F)cc3[N+](=O)[O-])nnc2n1	6
CN(C)S(=O)(=O)c1ccc(NC(=O)CN2CCCc3ccccc32)cc1	383*
COc1ccc(C(=O)C2CCCN(Cc3ccc(C#CCCO)cc3)C2)cc1F (stereo not drawn)	-8
CC(C)(C)c1ccc(S(=O)(=O)N2CCN(c3ncccn3)CC2)cc1	267*
